From ChEMBL document CHEMBL1156207, “Synthesis of mono-carbonyl analogues of curcumin and their effects on inhibition of cytokine release in LPS-stimulated RAW 264.7 macrophages” (Bioorg Med Chem, 2010)
Calls of active or inactive are those of the source. No cut-off for these calls is given here.

Each compound was assayed on RAW264.7 (assay: Antiinflammatory activity against LPS-stimulated mouse RAW264.7 cells assessed as inhibition of TNFalpha accumulation at 10 uM pretreated for 2 hrs before LPS challenge after 22 hrs by ELISA relative to control). Conditions: not given.
Type: functional
Procedure, shortened: (§1)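 RAW 264.7 cells plated at 4.0 × 10⁵/plate at 37 °C, 5% CO₂, pretreated 2 h with compound or vehicle, then LPS added for 22 h. Secreted cytokine in media measured by ELISA and normalized to total protein of lysed cell pellets from parallel plates. Expressed as percent of LPS control; mean with SE from 3–5 independent experiments.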

| SMILES | Activity | inhibition at 10 µM [%] |
| --- | --- | --- |
| O=C(/C=C/c1c(F)cccc1F)/C=C/c1c(F)cccc1F | Active | – |
| O=C1/C(=C/c2cccc(Cl)c2Cl)CCC/C1=C\c1cccc(Cl)c1Cl | inactive | – |
| Cc1ccc(/C=C/C(=O)/C=C/c2ccc(C)cc2C)c(C)c1 | Active | – |
| Cc1ccc(/C=C2\CC/C(=C\c3ccc(C)cc3C)C2=O)c(C)c1 | Active | – |
| COc1cc(OC)c(/C=C/C(=O)/C=C/c2c(OC)cc(OC)cc2OC)c(OC)c1 | Active | – |
| O=C(/C=C/c1ccc(Cl)cc1Cl)/C=C/c1ccc(Cl)cc1Cl | inactive | – |
| O=C(/C=C/c1cc(F)ccc1F)/C=C/c1cc(F)ccc1F | inactive | – |
| COc1cc(OC)c(/C=C2\CCC/C(=C\c3c(OC)cc(OC)cc3OC)C2=O)c(OC)c1 | Active | – |
| COc1cc(OC)c(/C=C2\CC/C(=C\c3c(OC)cc(OC)cc3OC)C2=O)c(OC)c1 | inactive | – |
| CN(C)CCCOc1ccc(/C=C2\CCC/C(=C\c3ccc(OCCCN(C)C)cc3)C2=O)cc1 | – | 96.9 |
| Cc1ccc(/C=C2\CCC/C(=C\c3ccc(C)cc3C)C2=O)c(C)c1 | inactive | – |
| O=C1/C(=C/c2ccc(Cl)cc2Cl)CC/C1=C\c1ccc(Cl)cc1Cl | inactive | – |
| O=C(/C=C/c1ccccc1C(=O)O)/C=C/c1ccccc1C(=O)O | inactive | – |
| O=C1/C(=C\c2ccccc2C(=O)O)CCC/C1=C\c1ccccc1C(=O)O | inactive | – |
| O=C1/C(=C/c2cccc(Cl)c2Cl)CC/C1=C\c1cccc(Cl)c1Cl | inactive | – |
| O=C1/C(=C/c2cc(F)ccc2F)CCC/C1=C\c1cc(F)ccc1F | inactive | – |
| O=C1/C(=C/c2ccccc2C(=O)O)CC/C1=C\c1ccccc1C(=O)O | inactive | – |
| COc1ccc(/C=C/C(=O)/C=C/c2ccc(OC)cc2OC)c(OC)c1 | Active | – |
| O=C1/C(=C/c2cc(F)ccc2F)CC/C1=C\c1cc(F)ccc1F | inactive | – |
| COc1ccc(/C=C2\CCC/C(=C\c3ccc(OC)cc3OC)C2=O)c(OC)c1 | inactive | – |
| O=C1/C(=C/c2c(F)cccc2F)CC/C1=C\c1c(F)cccc1F | inactive | – |
| O=C1/C(=C/c2ccc(Cl)cc2Cl)CCC/C1=C\c1ccc(Cl)cc1Cl | inactive | – |
| COc1ccc(/C=C2\CC/C(=C\c3ccc(OC)cc3OC)C2=O)c(OC)c1 | inactive | – |
| O=C1/C(=C/c2c(F)cccc2F)CCC/C1=C\c1c(F)cccc1F | inactive | – |

What follows are compounds tested on RAW264.7 (assay: Cytotoxicity against LPS-stimulated mouse RAW264.7 cells at 10 uM pretreated for 2 hrs before LPS challenge after 22 hrs). Conditions: raw264.7, 22 h.
Type: cell-based

| SMILES | Activity |
| --- | --- |
| O=C(/C=C/c1c(F)cccc1F)/C=C/c1c(F)cccc1F | Non-toxic |
| CN(C)CCCOc1ccc(/C=C2\CCC/C(=C\c3ccc(OCCCN(C)C)cc3)C2=O)cc1 | Non-toxic |

These compounds were tested on RAW264.7 (assay: Antiinflammatory activity against LPS-stimulated mouse RAW264.7 cells assessed as inhibition of TNFalpha accumulation pretreated for 2 hrs before LPS challenge after 22 hrs by ELISA relative to control). Conditions: not given.
Type: functional, cell-based
Procedure, shortened: (§2)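 Macrophages plated overnight at 4.0 × 10⁶/plate at 37 °C, 5% CO₂, and pretreated 2 h with compound at 1, 2.5, 5.0 and 10 (concentration series), then stimulated with LPS for 22 h. Cytokine in culture media quantified by ELISA and normalized to total cellular protein, measured after lysis in Tris–NP40–SDS buffer and protein assay.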

| SMILES | inhibition |
| --- | --- |
| O=C(/C=C/c1c(F)cccc1F)/C=C/c1c(F)cccc1F | Dose-dependent effect |
| CN(C)CCCOc1ccc(/C=C2\CCC/C(=C\c3ccc(OCCCN(C)C)cc3)C2=O)cc1 | Dose-dependent effect |

Each compound was assayed on RAW264.7 (assay: Antiinflammatory activity against LPS-stimulated mouse RAW264.7 cells assessed as inhibition of IL-6 accumulation at 10 uM pretreated for 2 hrs before LPS challenge after 22 hrs by ELISA relative to control). Conditions: not given.
Type: functional
Design: Activity: scale not given: the % may be the effect or the level left
Procedure, shortened: as §1

| SMILES | Activity |
| --- | --- |
| O=C(/C=C/c1c(F)cccc1F)/C=C/c1c(F)cccc1F | 60% |
| O=C1/C(=C/c2cccc(Cl)c2Cl)CCC/C1=C\c1cccc(Cl)c1Cl | inactive |
| Cc1ccc(/C=C/C(=O)/C=C/c2ccc(C)cc2C)c(C)c1 | 60% |
| Cc1ccc(/C=C2\CC/C(=C\c3ccc(C)cc3C)C2=O)c(C)c1 | inactive |
| COc1cc(OC)c(/C=C/C(=O)/C=C/c2c(OC)cc(OC)cc2OC)c(OC)c1 | 60% |
| O=C(/C=C/c1ccc(Cl)cc1Cl)/C=C/c1ccc(Cl)cc1Cl | inactive |
| O=C(/C=C/c1cc(F)ccc1F)/C=C/c1cc(F)ccc1F | inactive |
| COc1cc(OC)c(/C=C2\CCC/C(=C\c3c(OC)cc(OC)cc3OC)C2=O)c(OC)c1 | 60% |
| COc1cc(OC)c(/C=C2\CC/C(=C\c3c(OC)cc(OC)cc3OC)C2=O)c(OC)c1 | inactive |
| Cc1ccc(/C=C2\CCC/C(=C\c3ccc(C)cc3C)C2=O)c(C)c1 | inactive |
| O=C1/C(=C/c2ccc(Cl)cc2Cl)CC/C1=C\c1ccc(Cl)cc1Cl | inactive |
| O=C(/C=C/c1ccccc1C(=O)O)/C=C/c1ccccc1C(=O)O | inactive |
| O=C1/C(=C\c2ccccc2C(=O)O)CCC/C1=C\c1ccccc1C(=O)O | inactive |
| O=C1/C(=C/c2cccc(Cl)c2Cl)CC/C1=C\c1cccc(Cl)c1Cl | inactive |
| O=C1/C(=C/c2cc(F)ccc2F)CCC/C1=C\c1cc(F)ccc1F | inactive |
| O=C1/C(=C/c2ccccc2C(=O)O)CC/C1=C\c1ccccc1C(=O)O | 60% |
| COc1ccc(/C=C/C(=O)/C=C/c2ccc(OC)cc2OC)c(OC)c1 | 60% |
| O=C1/C(=C/c2cc(F)ccc2F)CC/C1=C\c1cc(F)ccc1F | inactive |
| COc1ccc(/C=C2\CCC/C(=C\c3ccc(OC)cc3OC)C2=O)c(OC)c1 | inactive |
| O=C1/C(=C/c2c(F)cccc2F)CC/C1=C\c1c(F)cccc1F | inactive |
| O=C1/C(=C/c2ccc(Cl)cc2Cl)CCC/C1=C\c1ccc(Cl)cc1Cl | inactive |
| COc1ccc(/C=C2\CC/C(=C\c3ccc(OC)cc3OC)C2=O)c(OC)c1 | 60% |
| O=C1/C(=C/c2c(F)cccc2F)CCC/C1=C\c1c(F)cccc1F | inactive |

Same assay, conditions: Mus musculus, RAW264.7

| SMILES | inhibition at 10 µM [%] |
| --- | --- |
| CN(C)CCCOc1ccc(/C=C2\CCC/C(=C\c3ccc(OCCCN(C)C)cc3)C2=O)cc1 | 97.1 |

These compounds were tested on RAW264.7 (assay: Antiinflammatory activity against LPS-stimulated mouse RAW264.7 cells assessed as inhibition of IL-6 accumulation pretreated for 2 hrs before LPS challenge after 22 hrs by ELISA relative to control). Conditions: not given.
Type: functional, cell-based
Procedure, shortened: as §2

| SMILES | inhibition |
| --- | --- |
| O=C(/C=C/c1c(F)cccc1F)/C=C/c1c(F)cccc1F | Dose-dependent effect |
| CN(C)CCCOc1ccc(/C=C2\CCC/C(=C\c3ccc(OCCCN(C)C)cc3)C2=O)cc1 | Dose-dependent effect |
